What all share (type): functional, Osteoblast
Assay [1] in a line: Induction of cell proliferation in osteoblasts (unknown origin) at 1 uM after 48 hrs by MTT assay relative to untreated control. Put shortly:
(§1)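 Primary mouse osteoblasts were seeded at 2 × 10^3 cells/well and cultured 24 h, then exposed to compound for 48 h. MTT (5.0 mg/ml) was added for a further 4 h at 37 °C, and formazan was dissolved in DMSO. OD was read at 570 nm. Viability = (OD sample − blank)/(OD untreated control − blank) × 100. The blank was cell-free medium.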

Assay [2] is described as follows: Induction of cell proliferation in osteoblasts (unknown origin) at 10 uM after 48 hrs by MTT assay relative to untreated control. Put shortly: as §1
The nature of assay [3]: Induction of cell proliferation in osteoblasts (unknown origin) at 100 uM after 48 hrs by MTT assay relative to untreated control. An outline of the steps: as §1

Take `COc1cc(O)cc2c1C(=O)O[C@H](C)CCCCCCC2`: the Activity in assay [1] came out at 3.45%; in assay [2] it was 14.19%; in assay [3], 51.55%.

Turning to `C[C@@H]1CCCCCCCc2cc(O)cc(O)c2C(=O)O1`, the Activity in assay [1] was 1.67%; in assay [2], -4.54%; in assay [3] it was 19.48%.

As to `COc1cc(O)cc2c1C(=O)O[C@H](C)CCC(=O)CCCC2`, the Activity in assay [1] is reported as 2.87%; in assay [2], -4.29%; in assay [3], 3.28%.

Turning to `COC1=CC(=O)C=C2CCCCC(=O)CC[C@@H](C)OC(=O)[C@@]21O`, the Activity in assay [1] worked out at 12.54%; in assay [2], 10.92%; in assay [3] it was 19.62%.

With `COC1=CC(=O)C=C2CCCC(=O)CCC[C@@H](C)OC(=O)[C@@]21O`, the Activity came out at 10% in assay [1], 8.94% in assay [2] and 2.61% in assay [3].

As to `COC1=CC(=O)C=C2CCCCCCC[C@@H](C)OC(=O)[C@@]21O`, the Activity is -7.91% in assay [1], -43.92% in assay [2] and -68.32% in assay [3].

On to `COc1cc(O)cc2c1C(=O)O[C@H](C)CC[C@@H](O)CCCC2`, for which the Activity is 3.97% in assay [1], -6.67% in assay [2] and 2.1% in assay [3].

On to `[F-].[Na+]` [SODIUM FLUORIDE], for which the Activity in assay [1] is listed as 12.15%; in assay [2], 18.76%; in assay [3], 22.54%.

The values above are taken from ChEMBL document CHEMBL3351425, “Lactones from Ficus auriculata and their effects on the proliferation function of primary mouse osteoblasts in vitro” (2014).
